Source: PubChem BioAssay
This is a sample that favours compounds with a hit; in the whole collection about 5.4% have one here.
PostGolgi yeast: growth inhibition of a yeast mutant, post-Golgi transport screen | post-Golgi transport phenotypic cell assay | inhibition, % at 10 µM | 0.9% of 98,000 active | AID 739;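 note: yeast cells grown in 1536-well plates; yeast grown about 18 h at 30C before absorbance read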
Ecoli tolC: blocks growth of E. coli BW25113 tolC mutant; OD615; growth inhibition, % at 10 µM (by protocol); 2.2% of 65,000 active; AID 573;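 active = growth inhibition at or above a cutoff equal to the mean over every tested compound plus 3 SD, cut at about 60% in these data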;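 note: growth measured after 20 h incubation at 37 °C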
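signal = optical density read at 615 nm | test system = E. coli ΔtolC::kan strain BW25113 | timing = 20 h compound exposure of bacteria at 37 °C | buffer or medium = LB medium plus 50 µg/mL kanamycin | compound dosing = 10 µM final, single dose | evaluation = % inhibition of E. coli growth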
Ecoli WT expand: growth inhibitors of E. coli BW25113 wild type; OD600 absorbance; growth inhibition, % at 100 µM; 0.15% of 98,000 active; AID 710;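 active = growth inhibition above about 50% at one test dose, limit read from the data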;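 note: growth measured after 20 h incubation at 37 °C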
PLAP act: activators of human placental alkaline phosphatase; P05187; purified PLAP enzyme, luminescent substrate read-out; stronger effect = higher value; activation fold at 20 µM; 1.2% of 96,000 active; in the data active = activation fold above about 2
PostGolgi ctrl: growth of the yeast control strain, post-Golgi counter-screen; efflux-deficient yeast background strain, growth absorbance A615, 16 h; inhibition, % at 10 µM; 5% of 98,000 active
HePTP inh: inhibitors of human HePTP phosphatase; P35236; recombinant HePTP phosphatase activity, OD absorbance; inhibition, % at 20 µM; 0.64% of 110,000 active; in the data active = inhibition above about 50%;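 note: plate controls were vehicle for no effect and reference inhibitor for full effect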
Target sequence (P35236 whole entry, looked up): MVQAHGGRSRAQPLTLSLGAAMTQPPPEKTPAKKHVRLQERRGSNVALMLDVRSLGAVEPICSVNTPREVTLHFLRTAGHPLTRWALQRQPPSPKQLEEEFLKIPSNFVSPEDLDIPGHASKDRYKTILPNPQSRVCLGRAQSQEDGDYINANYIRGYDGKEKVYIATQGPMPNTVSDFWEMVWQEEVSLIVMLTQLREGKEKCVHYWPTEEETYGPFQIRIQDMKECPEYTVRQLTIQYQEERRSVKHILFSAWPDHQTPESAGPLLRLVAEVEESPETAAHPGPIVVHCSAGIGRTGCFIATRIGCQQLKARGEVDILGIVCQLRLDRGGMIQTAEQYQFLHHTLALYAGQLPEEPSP
Active calls of the source: *; x = no result shown. Cut-off read from the data, not from the text of the source, unless noted: active = inhibition above about 30%; inactive = the rest.

SMILES	PostGolgi yeast	Ecoli tolC	Ecoli WT expand	PLAP act	PostGolgi ctrl	HePTP inh
CCN(c1cccc(C(F)(F)F)c1)S(=O)(=O)c1ccc2c(c1)CCN2C(=O)C1CC1	0	69*	2	1.2	17	-4
COc1cc(/C=C2/SC(=S)N(C)C2=O)ccc1OC(=O)c1cccc(Br)c1	x	x	x	x	x	3
O=C(c1ccc(-c2ccccc2)cc1)N1CCN(Cc2ccc3c(c2)OCO3)CC1	x	x	x	x	x	3
O=C(Cc1ccccc1)N1CCc2ccccc2C1	x	x	x	x	x	-5
Cc1nn(-c2ccccc2)c2c1C(c1c(Cl)cccc1Cl)C(C#N)=C(N)O2 (stereo not given)	x	x	x	x	x	13
O=[N+]([O-])c1cc(-n2cnnn2)ccc1N1CCC(Cc2ccccc2)CC1	1	x	-18	1	74*	x
O=C(CCCN1C(=O)c2ccccc2C1=O)Nc1ccccc1C(=O)N1CCCCC1	x	x	x	x	x	78*
O=C(c1n[nH]c2ccccc12)N1CCN(S(=O)(=O)c2ccc3ccccc3c2)CC1	14	34	-1	1.6	56*	4
CCOC(=O)c1ccc(NC(=O)CSc2nc(SC)ns2)cc1	0	100*	22	1.1	5	10
Cc1[nH]c2ccccc2c1CCNC(=O)c1ccc2c(c1[N+](=O)[O-])C(=O)c1ccccc1C2=O	1	x	-7	1.1	27	x
COc1ccc(C(=O)n2c(-c3ccco3)nc3ccccc32)cc1	6	64*	-6	1.2	33*	5
Cc1cccc(-n2ncc3c(N(C)Cc4ccccc4)ncnc32)c1	x	93*	x	x	x	0
CC(C)(C)c1ccc(OCCON2C(=O)CCC2=O)c(Cl)c1	-2	x	-7	1	33*	x
CC(=O)Nc1ccc(C(=O)CSc2ncn(-c3ccccc3)n2)cc1	2	2	-1	1	35*	-6
Cc1ccc2c3c1C1(C(=O)N3C(C)(C)CC2C)C(C#N)=C(N)Oc2cc(O)ccc21 (stereo not given)	-2	97*	-3	0.9	2	-5
Cc1onc(-c2c(F)cccc2Cl)c1C(=O)Nc1nnc(-c2ccccc2)s1	-8	x	-1	0.9	10	x
Cc1nn(-c2ccccc2)c2sc(C(=O)N(C)c3ccccc3)cc12	x	x	x	x	x	-2
CC(=O)c1c(C(C)=O)c(C)n(-c2nc(-c3ccc(Br)cc3)c(C)s2)c1C	-9	x	-8	0.9	56*	x
Cc1ccc(SCCC(=O)NCCSCc2ccccc2C)cc1	7	x	-15	1	54*	x
CNc1cc(CSC)nc(SCc2ccc(Cl)c(Cl)c2)n1	27	x	-3	1	35*	x
O=C(Cn1nnc(-c2ccc(Cl)cc2)n1)NC1CC2CCC1C2 (stereo not given)	37*	12	-8	0.9	15	-1
COc1c2c(nc3occc13)C(CCC(C)(C)O)(OC)C(O)CC2 (stereo not given)	23	-18	0	1.2	30*	8
NS(=O)(=O)c1ccc(NCc2cc(Cl)ccc2OCc2ccccc2F)cc1	2	x	-3	0.9	39*	x
CC(=O)N1c2c(cc(Br)cc2S(=O)(=O)NCc2cccnc2)CC1C (stereo not given)	-10	-4	1	1	-4	4
COCCOC(=O)c1ccc(NC(=O)c2ccc(C(C)(C)C)cc2)cc1	x	x	x	x	x	-8
SMILES	PostGolgi yeast	Ecoli tolC	Ecoli WT expand	PLAP act	PostGolgi ctrl	HePTP inh
CS(=O)(=O)N1CCN(c2ccccc2F)CC1	7	-16	6	1	31*	6
Cc1cc(C)c(NC(=O)c2ccc(C(=O)Nc3c(C)cc(C)cc3C)cc2)c(C)c1	x	x	x	x	x	3
O=c1oc2cc(Cl)ccc2n1CSc1nc2ccccc2s1	8	x	-20	0.4	32*	x
Brc1cc2c(cc1Cn1c(-c3cncs3)nc3ccccc31)OCO2	16	2	-3	1.1	7	6
CCC1CCCCN1S(=O)(=O)c1ccc(Cl)c([N+](=O)[O-])c1 (stereo not given)	x	x	x	x	x	-2
CCOC(=O)N1CCN(c2nc(-c3ccc(Cl)cc3)cs2)CC1	-1	7	1	1	7	4
COc1cc(S(=O)(=O)N2CCN(c3ccccc3F)CC2)ccc1Cl	1	52	-3	0.8	48*	2
Cc1ccc(OCc2nnc(SCC(=O)CC(=O)Nc3ccccc3)o2)cc1	-9	2	11	1.4	33*	7
Cn1c(=O)n(CCc2ccccc2)c(=O)c2c1ncn2Cc1ccccc1	-5	18	1	1	38*	-4
O=C(CCCOc1ccccc1)Nc1nccs1	14	2	4	1	8	7
O=C(NC(=S)Nc1ccc(Cl)cc1)c1ccc([N+](=O)[O-])cc1	x	x	x	x	x	-13
CSc1nc2nccc(-c3ccc(Oc4ccccc4)cc3)n2n1	-1	x	-3	1.3	33*	x
Cc1ccc(-c2cc(C(F)F)nc(NCc3cccnc3)n2)cc1	1	31	3	x	44*	9
COc1cc(C2c3c(-c4ccccc4)n[nH]c3C(=O)N2c2ccccc2)ccc1O (stereo not given)	-8	18	-1	2.2*	7	5
COc1cc(S(=O)(=O)N2CCN(c3ccccc3)CC2)ccc1Cl	12	10	4	1	19	-3
CCC1S/C(=N/N=C(/C)c2ccc(Br)cc2)NC1=O (stereo not given)	x	x	x	x	x	1
O=C1N=C(N2CCCCCC2)S/C1=C\c1cccc2ccccc12	x	x	x	x	x	-7
Cc1ccc(OCC(=O)N2CCC(C(N)=O)CC2)c(Br)c1	x	x	x	x	x	-6
Cc1cc(I)ccc1NC(=O)c1ccc([N+](=O)[O-])c(C)c1	x	x	x	x	x	-6
N#C/C(=C\c1ccc(Sc2ccccc2)o1)c1ccccc1	x	x	x	x	x	1
Cc1nn(C)c(Oc2ccccc2)c1CCNS(=O)(=O)c1ccccc1	-21	x	8	1.4	38*	x
Cc1ccc(Nc2c3c(nc4ncnn24)CCC3)cc1	-22	2	-1	1.2	18	6
Clc1cccc(Nc2c3c(nc4ncnn24)CCC3)c1	25	9	5	2*	9	4
O=C1CCCc2ccccc2N1Cc1c(Cl)cccc1Cl	8	x	5	1.3	41*	x
O=C(Nc1ccc(N2CCOCC2)cc1)C(c1ccccc1)c1ccccc1	x	x	x	x	x	-5
Cn1c(N/N=C/c2cccs2)cc(=O)n(C)c1=O	1	x	-3	0.9	35*	x
CN(C)C(=O)c1ccccc1Sc1ccc(Cl)cc1Cl	-2	x	5	1.4	12	x
CC1=C(C(=O)OC2CCCC2)C(c2ccccc2Cl)C2=C(CC(C)(C)CC2=O)N1 (stereo not given)	x	x	x	x	x	1
Fc1ccc(-c2nnc(CN3CCC(c4nc5ccccc5s4)CC3)o2)cc1	16	-1	-1	0.9	38*	2
